Results as given in ChEMBL document CHEMBL5038571, “Design and Synthesis of EZH2-Based PROTACs to Degrade the PRC2 Complex for Targeting the Noncatalytic Activity of EZH2” (J Med Chem, 2021).
Activity calls are given as the source filed them. No cut-off for these calls is given here.

Tests used:
A549 [1] = test: Upregulation of […] mRNA expression in human […] cells at 5 uM incubated for 48 hrs by qRT-PCR analysis; type: functional, cell-based
How it was run: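 A549 cells treated 48 h. Trizol RNA extraction, reverse transcription, SYBR qPCR (95 °C 30 s; 40 cycles of 95 °C 6 s, 60 °C 20 s). mRNA normalized to DMSO-treated cells; mean ± SD of three independent experiments.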

Pfeiffer [2] = test: Upregulation of TXINP mRNA expression in human Pfeiffer cells at 1 uM incubated for 48 hrs by qRT-PCR analysis; type: functional, cell-based
How it was run: (§1)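 WSU-DLCL-2 or Pfeiffer cells treated 48 h. Trizol RNA extraction, reverse transcription, SYBR qPCR (95 °C 30 s; 40 cycles of 95 °C 6 s, 60 °C 20 s). mRNA normalized to DMSO-treated cells; mean ± SD of three independent experiments, t-test.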

[3] = target: T1, Protein cereblon/Histone-lysine N-methyltransferase EZH2 (Homo sapiens) (UniProt Q15910+Q96SW2); test: PROTAC activity at CRBN E3 ligase/EZH2 in PRC2 complex in human WSUDLCL2 cells assessed as reduction in H3K27me3 level at 10 uM incubated for 48 hrs by Western blot analysis; type: cell-based
[4] = target: T1, Protein cereblon/Histone-lysine N-methyltransferase EZH2 (Homo sapiens); test: PROTAC activity at CRBN E3 ligase/EZH2 in PRC2 complex in human WSUDLCL2 cells assessed as downregulation of EZH2 expression at 1 uM pretreated with EPZ6438 for 4 hrs followed by compound addition and measured after 48 hrs by Western blot analysis; type: cell-based
How it was run: (§2)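 WSU-DLCL-2 cells pretreated 4 h with the named inhibitor, then compound added and incubated a further 48 h. EZH2, SUZ12, EED and RbAp48 measured by western blot (nitrocellulose transfer, skim-milk block, primary antibody overnight at 4 °C, chemiluminescent detection).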

[5] = target: T1, Protein cereblon/Histone-lysine N-methyltransferase EZH2 (Homo sapiens); test: PROTAC activity at CRBN E3 ligase/EZH2 in PRC2 complex in human DU-145 cells assessed as induction of RbAp48 degradation by measuring reduction in RbAp48 protein level at 1 uM incubated for 48 hrs by Western blot analysis; type: cell-based
How it was run: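 Cancer cell lines exposed to 1 μM compound for 48 h. Lysates immunoblotted (SDS-PAGE, nitrocellulose, 5% milk block, primary antibody overnight at 4 °C) for EZH2, SUZ12, EED, RbAp48 and H3K27me3. Bands quantified by densitometry and normalized to GAPDH.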

MDA-MB-468 = test: Downregulation of CEP76 mRNA expression in human MDA-MB-468 cells at 10 uM incubated for 48 hrs by qRT-PCR analysis; type: functional, cell-based
How it was run: (§3)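 Cells treated 48 h. Total RNA extracted with Trizol, reverse-transcribed, and SYBR RT-qPCR run: 95 °C 30 s, then 40 cycles of 95 °C 6 s and 60 °C 20 s. mRNA normalized to the DMSO-treated group. Mean SD of three independent experiments, t-test versus DMSO.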

[6] = target: T1, Protein cereblon/Histone-lysine N-methyltransferase EZH2 (Homo sapiens); test: PROTAC activity at CRBN E3 ligase/EZH2 in PRC2 complex in human SK-OV-3 cells assessed as induction of RpAb48 degradation by measuring reduction in RpAb48 protein level at 1 uM incubated for 48 hrs by Western blot analysis; type: cell-based
How it was run: (§4)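 Cells cultured in DMEM or RPMI 1640 with 10% FBS and 1% penicillin-streptomycin, 37 °C, 5% CO2; exposed to 1 μM compound for 48 h. Lysates run on SDS-PAGE and transferred to nitrocellulose. Blocked 2 h in 5% skim milk, primary antibody overnight at 4 °C, then secondary antibody. Chemiluminescent detection of PRC2 subunits and H3K27me3.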

NCI-H1299 [7] = test: Downregulation of CHEK1 mRNA expression in human NCI-H1299 cells at 10 uM incubated for 48 hrs by qRT-PCR analysis; type: functional, cell-based; how it was run: as §3
Pfeiffer [8] = test: Upregulation of CDKN2A mRNA expression in human Pfeiffer cells at 1 uM incubated for 48 hrs by qRT-PCR analysis; type: functional, cell-based; how it was run: as §1
[9] = target: T1, Protein cereblon/Histone-lysine N-methyltransferase EZH2 (Homo sapiens); test: PROTAC activity at CRBN E3 ligase/EZH2 in PRC2 complex in human LNCaP cells assessed as reduction in H3K27me3 level at 1 uM incubated for 48 hrs by Western blot analysis; type: cell-based; how it was run: as §4
[10] = target: T1, Protein cereblon/Histone-lysine N-methyltransferase EZH2 (Homo sapiens); test: PROTAC activity at CRBN E3 ligase/EZH2 in PRC2 complex in human WSUDLCL2 cells assessed as induction of SUZ12 degradation incubated for 48 hrs by Western blot analysis; type: cell-based; settings: dose 1-10 µM
How it was run: (§5)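 WSU-DLCL-2 cells treated 48 h (1 μM for the single-concentration screen), lysed; SDS-PAGE, nitrocellulose transfer, 5% milk block, primary antibody 4 °C overnight, chemiluminescence. Bands quantified by densitometry, normalized to GAPDH, expressed relative to DMSO-treated cells; mean ± SD of three independent experiments, t-test.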

[11] = target: T1, Protein cereblon/Histone-lysine N-methyltransferase EZH2 (Homo sapiens); test: PROTAC activity at CRBN E3 ligase/EZH2 in PRC2 complex in human WSUDLCL2 cells assessed as effect on EZH2 mRNA expression at 1 uM incubated for 48 hrs by RT-qPCR analysis; type: cell-based
How it was run: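 WSU-DLCL-2 cells treated 48 h with 1 μM compound. Total RNA extracted with Trizol and reverse-transcribed. SYBR qPCR run as 95 °C 30 s, then 40 cycles of 95 °C 6 s and 60 °C 20 s. PRC2 subunit mRNA normalized to the DMSO-treated group; mean SD, t-test.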

[12] = target: T1, Protein cereblon/Histone-lysine N-methyltransferase EZH2 (Homo sapiens); test: PROTAC activity at CRBN E3 ligase/EZH2 in PRC2 complex in human WSUDLCL2 cells assessed as induction of RbAp48 degradation at 1 uM incubated for 48 hrs by Western blot analysis relative to control; type: cell-based; how it was run: as §5
A549 [13] = test: Downregulation of ARL6IP mRNA expression in human A549 cells at 10 uM incubated for 48 hrs by qRT-PCR analysis; type: functional, cell-based; how it was run: as §3
NCI-H1299 [14] = test: Downregulation of TACC3 mRNA expression in human NCI-H1299 cells at 10 uM incubated for 48 hrs by qRT-PCR analysis; type: functional, cell-based; how it was run: as §3
[15] = target: T1, Protein cereblon/Histone-lysine N-methyltransferase EZH2 (Homo sapiens); test: PROTAC activity at CRBN E3 ligase/EZH2 in PRC2 complex in human WSUDLCL2 cells assessed as downregulation of SUZ12 expression at 1 uM pretreated with EPZ6438 for 4 hrs followed by compound addition and measured after 48 hrs by Western blot analysis; type: cell-based; how it was run: as §2
[16] = target: T1, Protein cereblon/Histone-lysine N-methyltransferase EZH2 (Homo sapiens); test: PROTAC activity at CRBN E3 ligase/EZH2 in PRC2 complex in human WSUDLCL2 cells assessed as induction of RbAp48 degradation incubated for 48 hrs by Western blot analysis; type: cell-based; settings: dose 1-10 µM
[17] = target: T1, Protein cereblon/Histone-lysine N-methyltransferase EZH2 (Homo sapiens); test: PROTAC activity at CRBN E3 ligase/EZH2 in PRC2 complex in human WSUDLCL2 cells assessed as induction of EED degradation at 10 uM incubated for 48 hrs by Western blot analysis; type: cell-based

T1 sequence (Q15910 whole entry, looked up): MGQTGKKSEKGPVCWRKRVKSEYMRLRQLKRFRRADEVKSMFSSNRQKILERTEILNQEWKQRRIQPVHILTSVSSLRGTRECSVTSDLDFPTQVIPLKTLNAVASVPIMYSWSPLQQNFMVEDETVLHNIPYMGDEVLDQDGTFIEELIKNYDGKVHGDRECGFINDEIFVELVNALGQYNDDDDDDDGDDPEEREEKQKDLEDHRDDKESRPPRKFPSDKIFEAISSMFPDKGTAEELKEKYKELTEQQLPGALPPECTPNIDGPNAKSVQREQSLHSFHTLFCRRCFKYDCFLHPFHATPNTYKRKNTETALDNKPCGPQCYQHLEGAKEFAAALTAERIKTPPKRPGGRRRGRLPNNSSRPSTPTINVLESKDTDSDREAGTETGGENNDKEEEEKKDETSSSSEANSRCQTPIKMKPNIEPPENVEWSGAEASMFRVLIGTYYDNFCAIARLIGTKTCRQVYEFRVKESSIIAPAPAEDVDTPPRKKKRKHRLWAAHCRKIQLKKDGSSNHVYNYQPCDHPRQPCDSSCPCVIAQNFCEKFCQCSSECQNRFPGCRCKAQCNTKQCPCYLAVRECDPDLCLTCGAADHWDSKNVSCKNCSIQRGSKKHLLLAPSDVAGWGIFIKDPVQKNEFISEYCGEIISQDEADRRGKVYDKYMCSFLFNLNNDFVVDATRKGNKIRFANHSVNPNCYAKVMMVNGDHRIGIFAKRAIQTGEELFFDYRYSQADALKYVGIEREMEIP
T1 sequence (Q96SW2 whole entry, looked up): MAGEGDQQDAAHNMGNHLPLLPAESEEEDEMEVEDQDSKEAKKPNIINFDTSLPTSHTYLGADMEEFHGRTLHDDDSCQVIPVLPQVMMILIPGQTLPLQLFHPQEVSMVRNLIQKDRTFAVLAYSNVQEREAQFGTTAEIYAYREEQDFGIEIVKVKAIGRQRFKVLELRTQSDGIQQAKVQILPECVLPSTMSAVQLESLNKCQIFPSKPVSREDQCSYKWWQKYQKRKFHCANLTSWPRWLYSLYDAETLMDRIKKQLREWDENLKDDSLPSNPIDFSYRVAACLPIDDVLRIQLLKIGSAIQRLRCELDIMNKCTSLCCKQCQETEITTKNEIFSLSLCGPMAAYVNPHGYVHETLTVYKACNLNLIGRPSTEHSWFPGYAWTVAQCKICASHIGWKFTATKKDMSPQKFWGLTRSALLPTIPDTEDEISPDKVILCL

## CCN(c1cc(-c2ccc(CN3CCN(CCCCCCCOc4cccc5c4C(=O)N(C4CCC(=O)NC4=O)C5=O)CC3)cc2)cc(C(=O)NCc2c(C)cc(C)[nH]c2=O)c1C)C1CCOCC1 (stereo not drawn)
A549 [1]
  Activity: Active
Pfeiffer [2]
  Activity: inactive
[3]
  Activity: inactive
[4]
  Activity: inactive
[5]
  Activity: Active
MDA-MB-468
  Activity: Active
[6]
  Activity: Active
NCI-H1299 [7]
  Activity: Active
Pfeiffer [8]
  Activity: inactive
[9]
  Activity: Active
[10]
  Activity: Dose-Dependent Effect
[11]
  Activity: inactive
[12]
  Activity: 74%
A549 [13]
  Activity: Active
NCI-H1299 [14]
  Activity: Active
[15]
  Activity: inactive
[16]
  Activity: Dose-Dependent Effect
[17]
  Activity: inactive
